This is an account of results in ChEMBL document CHEMBL5331127, “Discovery of ARD-2051 as a Potent and Orally Efficacious Proteolysis Targeting Chimera (PROTAC) Degrader of Androgen Receptor for the Treatment of Advanced Prostate Cancer” (J Med Chem, 2023).

The target in one series is T1, Androgen receptor (Homo sapiens, UniProt P10275).
T1 sequence (P10275 whole entry): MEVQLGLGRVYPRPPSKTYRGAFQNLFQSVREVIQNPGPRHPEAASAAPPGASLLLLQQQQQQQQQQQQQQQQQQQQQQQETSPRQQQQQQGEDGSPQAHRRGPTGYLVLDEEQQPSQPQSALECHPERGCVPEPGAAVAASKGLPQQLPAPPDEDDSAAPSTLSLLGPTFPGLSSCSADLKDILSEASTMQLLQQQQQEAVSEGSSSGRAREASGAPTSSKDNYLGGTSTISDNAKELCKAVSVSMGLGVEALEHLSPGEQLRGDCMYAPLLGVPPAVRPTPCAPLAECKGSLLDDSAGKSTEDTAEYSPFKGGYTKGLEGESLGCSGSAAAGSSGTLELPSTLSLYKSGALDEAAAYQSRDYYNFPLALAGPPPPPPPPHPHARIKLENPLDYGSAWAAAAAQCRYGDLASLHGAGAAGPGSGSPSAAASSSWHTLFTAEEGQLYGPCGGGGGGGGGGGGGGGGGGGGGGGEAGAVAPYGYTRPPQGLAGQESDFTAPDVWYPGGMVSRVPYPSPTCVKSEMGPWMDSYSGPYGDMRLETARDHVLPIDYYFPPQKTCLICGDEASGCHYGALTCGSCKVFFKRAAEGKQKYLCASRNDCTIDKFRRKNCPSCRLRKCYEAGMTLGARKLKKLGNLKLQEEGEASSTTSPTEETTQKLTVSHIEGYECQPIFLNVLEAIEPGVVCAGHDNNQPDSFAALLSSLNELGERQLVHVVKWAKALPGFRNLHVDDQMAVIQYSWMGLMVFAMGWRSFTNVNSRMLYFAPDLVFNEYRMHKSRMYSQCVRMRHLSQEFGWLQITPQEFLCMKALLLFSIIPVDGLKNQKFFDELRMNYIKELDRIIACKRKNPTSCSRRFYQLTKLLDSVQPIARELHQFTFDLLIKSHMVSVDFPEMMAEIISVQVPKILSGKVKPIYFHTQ
As to the kind of experiment: Induction of androgen receptor degradation in human VCaP cells incubated for 24 hrs by Western blot analysis. It is filed as cell-based. (In general: Immunoblotting shows a protein as a band on a membrane.)

Series [1] concerns LNCaP. As to the kind of experiment: Induction of androgen receptor degradation in human LNCaP cells at 100 nM pretreated with MLN4924 for 2 hrs followed by compound addition and 3 hrs by Western blot analysis. The series is classed as functional, cell-based. The conditions noted are these: time 5.0 hrs. The gist of the method: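 LNCaP or VCaP cells pretreated 2 h with DMSO, ARi-12 (10 μM), thalidomide (10 μM), MG-132 (3 μM) or MLN4924 (0.5 μM), then given degrader at 100 nM for 3 h. AR measured by Western blot with GAPDH as loading control.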

In series [2] the test system is LNCaP. Nature of the series: Downregulation of KLK3 gene expression in human LNCaP cells incubated for 24 hrs by qRT-PCR analysis. It is filed as functional, cell-based. Particulars: dose 0.03-30 nM. The method in brief: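 LNCaP cells (RPMI 1640) or VCaP cells (DMEM Glutamax), both with 10% FBS, treated for 24 h. KLK3 mRNA measured by qRT-PCR and calculated by the comparative CT method against GAPDH and vehicle.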

The target in series [3] is T2, Androgen receptor (Homo sapiens) (UniProt P10275).
T2 sequence (whole entry): T1 sequence (P10275 whole entry)
Nature of the series: Induction of androgen receptor degradation in human VCaP cells at 100 to 1000 nM incubated for 24 hrs by proteomic analysis. It is filed as cell-based. Particulars: dose 100-1000 nM. The method in brief:
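VCaP cells treated for 24 h with degrader at 100 nM or 1 μM, or with ARi-12 at 10 μM. Multiplexed quantitative proteomics, normalised to DMSO, three independent replicates. Cut-off p ≤0.05 and fold change >2.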

Series [4] can be described thus: Metabolic stability in mouse liver microsomes assessed as half life at 1 uM measured upto 45 mins in presence of NADPH by LC-MS/MS analysis. It is filed as ADME, Microsome. Particulars: 0.75 h. The method in brief: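 Pooled liver microsomes from each species: 1 μM compound with 0.5 mg/mL microsomes and 1.7 mM NADPH in 0.1 M K-phosphate, pH 7.4, 5 mM MgCl2, 37 °C. Sampled at 0, 5, 10, 15, 30 and 45 min with cold ACN quench. No-NADPH incubation as negative control; ketanserin as positive control. LC-MS/MS; half-life from ln(remaining) versus time.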
For orientation: Microsomes from liver hold many membrane-bound enzymes, among them those of drug oxidation.

Series [5] can be described thus: Metabolic stability in mouse hepatocytes assessed as half life at 1 uM measured upto 120 mins in presence of NADPH by LC-MS/MS analysis. The series is classed as ADME, cell-based, Hepatocyte. Particulars: 2 h.
The nature of series [6]: Metabolic stability in mouse plasma assessed as half life at 1 uM measured upto 120 mins by LC-MS/MS analysis. It is filed as ADME, cell-free. The conditions noted are these: 2 h. The method in brief:
(§1)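 Compound at 1 μM final in pre-warmed plasma of each species, 37 °C for up to 2 h. ACN/IS quench at 0, 5, 15, 30, 60 and 120 min; LC/MS. Procaine as reference (benfluorex for rat). t1/2 = 0.693/slope of ln(fraction remaining) versus time.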

A short description of series [7]: Metabolic stability in dog plasma assessed as half life at 1 uM measured upto 120 mins by LC-MS/MS analysis. It is filed as ADME, cell-free, Canis lupus familiaris. The conditions noted are these: 2 h. The gist of the method: as §1
The next series addresses Cytochrome P450 2C9 (Homo sapiens, UniProt P11712). As to the kind of experiment: Inhibition of CYP2C9 in human liver microsomes preincubated for 5 mins followed by NADPH addition and measured after 10 mins by LC/MS analysis. The series is classed as ADME, Microsome.
A short description of series [8]: AUC(0 to t) in Sprague-Dawley rat at 1 mg/kg, iv measured upto 24 hrs by LC-MS/MS analysis. It is filed as ADME, organism-based. Set-up: time < 24 hrs, dose 1 mg/kg, route iv. Particulars: in vivo. The gist of the method:
(§2)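 Male ICR mice (2 mg/kg), male SD rats (1 mg/kg) or male Beagle dogs (1 mg/kg) given a single intravenous dose in 10% PEG400 + 90% PBS adjusted to pH 8.0 with NaOH.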

Series [9] can be described thus: Clearance in Beagle dog at 1 mg/kg, iv measured upto 24 hrs by LC-MS/MS analysis. It is filed as ADME, organism-based, Canis lupus familiaris. The conditions noted are these: in vivo. The gist of the method:
as §2

Series [10] is described as follows: Half life in Beagle dog at 3 mg/kg, po measured up to 24 hrs by LC-MS/MS analysis. The conditions noted are these: in vivo. It is filed as ADME, organism-based, Canis lupus familiaris. The gist of the method: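 Male Beagle dogs dosed orally at 3 mg/kg in 90% PEG400 + 10% Cremophor.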
The nature of series [11]: Oral bioavailability in Beagle dog at 3 mg/kg measured up to 24 hrs by LC-MS/MS analysis. The series is classed as ADME, organism-based, Canis lupus familiaris. Particulars: in vivo. The method in brief: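 Male Beagle dogs. IV 1 mg/kg in 10% PEG400 + 90% PBS (pH 8.0); PO 3 mg/kg in 90% PEG400 + 10% Cremophor. Plasma PK to 24 h; F from IV and PO exposure.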
Another series deals with Mus musculus. As to the kind of experiment: In vivo induction of androgen receptor degradation in human VCaP cells xenografted in CB17 SCID mouse assessed as reduction in TMPRSS2 mRNA level at 12.5 mg/kg, po measured after 6 to 24 hrs by qRT-PCR analysis. The series is classed as functional, organism-based. Particulars: time 6-24 hrs. For orientation: In xenograft studies the graft and the host belong to different species.

Series [12] is described as follows: Toxicity in CB17 SCID mouse assessed as weight loss at 3.75 to 30 mg/kg, po. The conditions noted are these: in vivo, dose 3.75-30 mg/kg. It is filed as organism-based. The method in brief:
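SCID mice bearing VCaP xenografts dosed by oral gavage once daily for 21 days. Body weight and signs of toxicity monitored throughout.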

pEC50, pIC50: −log10 of the molar value. Active and inactive are the calls of the source. Some results are limits rather than exact numbers.

Cytochrome P450 2C9, sequence (P11712 whole entry): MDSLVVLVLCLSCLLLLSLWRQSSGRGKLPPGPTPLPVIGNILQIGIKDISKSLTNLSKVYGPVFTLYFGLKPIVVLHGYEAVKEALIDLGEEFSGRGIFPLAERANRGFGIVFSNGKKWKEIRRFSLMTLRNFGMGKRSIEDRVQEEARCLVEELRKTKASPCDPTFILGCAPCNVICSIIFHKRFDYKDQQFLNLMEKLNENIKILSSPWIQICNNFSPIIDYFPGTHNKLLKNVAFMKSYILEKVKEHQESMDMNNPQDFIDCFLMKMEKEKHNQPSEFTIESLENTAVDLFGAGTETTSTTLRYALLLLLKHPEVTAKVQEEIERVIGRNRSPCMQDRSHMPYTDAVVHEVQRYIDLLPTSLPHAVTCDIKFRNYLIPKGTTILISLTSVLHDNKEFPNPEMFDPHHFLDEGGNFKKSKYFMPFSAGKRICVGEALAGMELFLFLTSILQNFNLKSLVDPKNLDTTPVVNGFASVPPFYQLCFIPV

Regarding `C[C@H]1CC2(CCN(c3ccc(C(=O)N4CCN(C5CN(c6ccc7c(c6)C(=O)N(C6CCC(=O)NC6=O)C7=O)C5)CC4)cc3)CC2)CN1c1ccc(C#N)c(Cl)c1` (stereo not given in full), the pEC50 on Androgen receptor was 9.22. Moreover, the result in the series with LNCaP [1] was inactive. For the same compound, the Activity entry was “Dose-Dependent Effect” in the series on LNCaP [2], 82% in series [3] and under 5% in [12]. Besides, the t1/2 in series [4] was over 1 h; in series [5], over 2 h; in [6], over 2 h; in series [7], over 2 h; in series [10] it was 3.4 h. Moreover, the pIC50 on Cytochrome P450 2C9 is under 5.00. In [8], this compound came in with an AUCt of 1560 ng·h/mL. For the same compound, the clearance in [9] worked out at 4.6 mL/min/kg. The same compound came in with a F in series [11] of 46%. For the same compound, the result in the series on Mus musculus was Active.

As a reminder, the pEC50 is −log10 of the EC50, conventionally taken in molar units. Low readings indicate a high EC50, high ones a low EC50. Usually pIC50 stands for the negative decadic logarithm of the IC50, by convention in mol/L. Read a low pIC50 as a high IC50. A word on the clearance: it is the rate of elimination divided by the concentration. High values mean efficient removal, low ones inefficient removal.
